The target in assay [1] is T1, Adenosine receptor A1 (Homo sapiens) (UniProt P30542).
T1 sequence (whole entry): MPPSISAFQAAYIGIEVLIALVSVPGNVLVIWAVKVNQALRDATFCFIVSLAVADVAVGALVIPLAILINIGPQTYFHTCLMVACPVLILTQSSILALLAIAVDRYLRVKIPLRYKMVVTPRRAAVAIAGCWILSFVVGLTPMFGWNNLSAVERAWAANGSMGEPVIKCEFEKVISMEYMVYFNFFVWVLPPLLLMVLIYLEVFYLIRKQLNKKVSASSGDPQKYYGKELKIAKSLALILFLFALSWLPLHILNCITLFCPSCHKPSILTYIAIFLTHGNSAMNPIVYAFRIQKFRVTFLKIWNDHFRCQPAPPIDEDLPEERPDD
Description: Displacement of [3H]DPCPX from human adenosine A1 receptor expressed in CHO cells at 10 uM. Format: cell-based. In a few lines: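 Competition for 1 nM [3H]DPCPX at CHO hA1 membranes (100 µg protein), 150 min at 25 °C, Tris-HCl pH 7.4. Nonspecific binding defined with 1 µM DPCPX. Compound tested at 10 µM; percent displacement reported, n = 3.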

Assay [2] addresses T1, Adenosine receptor A1 (Homo sapiens). Nature of the assay: Activity at human recombinant adenosine A1 receptor expressed in CHO cells assessed as inhibition of forskolin-stimulated cAMP accumulation in presence of CPA at 10 uM relative to control. Format: functional, cell-based. Set-up: scale not given: the % may be the effect or the level left. In a few lines: (§1)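 CHO cells stably expressing human A1 receptor (about 5 pmol/mg protein), grown 48–72 h in Ham's F12 with FBS and G-418. Cells were washed in HBSS for 6 min at 37 °C, then incubated 6 min at 37 °C in HBSS with adenosine deaminase (0.5 U/ml), 20 µM rolipram, 1 µM forskolin and 0.03 nM CPA, plus compound at 0.01–10 µM. Stopped with 50 mM HCl; cAMP read by acetylation radioimmunoassay. Quadruplicates; averaged over six experiments.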

The target of assay [3] is T2, Adenosine receptor A3 (Homo sapiens) (UniProt P0DMS8).
T2 sequence (whole entry): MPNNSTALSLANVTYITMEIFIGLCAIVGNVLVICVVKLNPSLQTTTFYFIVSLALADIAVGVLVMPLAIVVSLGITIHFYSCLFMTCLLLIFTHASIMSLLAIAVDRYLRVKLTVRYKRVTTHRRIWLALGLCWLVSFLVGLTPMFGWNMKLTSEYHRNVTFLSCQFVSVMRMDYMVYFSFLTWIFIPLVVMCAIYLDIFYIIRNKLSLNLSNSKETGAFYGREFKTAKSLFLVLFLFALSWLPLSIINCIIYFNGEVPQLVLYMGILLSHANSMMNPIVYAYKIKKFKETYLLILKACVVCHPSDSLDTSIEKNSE
Description: Displacement of [3H]MRE-3008F20 from human adenosine A3 receptor expressed in CHO cells at 10 uM. It is filed as cell-based. In a few lines:
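Competition for [3H]MRE-3008F20 at CHO hA3 membranes (100 µg protein), 150 min at 4 °C, Tris-HCl with MgCl2 and 1 mM EDTA, pH 7.4. Compound tested at 10 µM; percent displacement reported, n = 3.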

For assay [4], the target named is T1, Adenosine receptor A1 (Homo sapiens). Description: Activity at human recombinant adenosine A1 receptor expressed in CHO cells assessed as inhibition of forskolin-stimulated cAMP accumulation in presence of CPA at 1 uM relative to control. It is filed as functional, cell-based. Details: scale not given: the % may be the effect or the level left. In a few lines:
as §1

For assay [5] the target is unchanged. Nature of the assay: Activity at human recombinant adenosine A1 receptor expressed in CHO cells assessed as inhibition of forskolin-stimulated cAMP accumulation in presence of CPA at 0.01 uM relative to control. Format: functional, cell-based. Details: scale not given: the % may be the effect or the level left. A digest of the protocol: as §1
Assay [6] addresses Adenosine A2 receptor (Homo sapiens) (UniProt P29275+P29274). Description: Displacement of [3H]ZM 241385 from human adenosine A2 receptor expressed in CHO cells at 10 uM. It is filed as cell-based. In a few lines:
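Competition for [3H]ZM 241385 at CHO hA2A membranes (100 µg protein), 60 min at 4 °C, Tris-HCl with MgCl2, pH 7.4. Nonspecific binding defined with 1 µM ZM241385. Compound tested at 10 µM; percent displacement reported, n = 3.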

Assay [7] has as its target T1, Adenosine receptor A1 (Homo sapiens). Description: Activity at human recombinant adenosine A1 receptor expressed in CHO cells assessed as inhibition of forskolin-stimulated cAMP accumulation in presence of CPA at 0.1 uM relative to control. It is filed as functional, cell-based. Details: scale not given: the % may be the effect or the level left. A digest of the protocol:
as §1

For assay [8] the target is unchanged. Description: Activity at human recombinant adenosine A1 receptor expressed in CHO cells assessed as inhibition of forskolin-stimulated cAMP accumulation in the presence of CPA at 10 uM. Set-up: scale not given: the % may be the effect or the level left. Format: functional, cell-based. A digest of the protocol: as §1
Assay [9] has the same target. Nature of the assay: Activity at human recombinant adenosine A1 receptor expressed in CHO cells assessed as inhibition of forskolin-stimulated cAMP accumulation in the presence of CPA relative to control. It is filed as functional, cell-based. Set-up: scale not given: the % may be the effect or the level left. A digest of the protocol:
as §1

The source made the active and inactive calls. No cut-off for these calls is given here.

As for `Cc1ccc(C(=O)c2c(N)sc3cnccc23)cc1`, the figures for the inhibition in [1], in [3] and in [6] were 45%, 0% and 0%, respectively. Moreover, the Activity in assay [2] came to 121%; in assay [4], 107%; in assay [5] it was 102%; in [7] it was 107%.

For the compound `Nc1sc2cnccc2c1C(=O)c1ccc(Cl)c(Cl)c1`, the inhibition in assay [1], in [3] and in [6] was 0% each time. Further, the Activity came out at 105% in assay [2], 103% in [4], 113% in assay [5] and 108% in assay [7].

On to `Nc1sc2cnccc2c1C(=O)c1ccc(Cl)cc1`, for which the inhibition stood at 50% in [1], 0% in assay [3] and 0% in [6]. Also, the Activity in [2] is 114%; in [4] it was 96%; in assay [5], 104%; in assay [7] it was 102%.

`Nc1sc2cnccc2c1C(=O)c1cccc(C(F)(F)F)c1`: the inhibition in assay [1], in assay [3] and in [6] was 0% each time. Also, the Activity in assay [8] is 37%; in [2], 63%; in assay [4], 82%; in [5], 101%; in assay [7], 95%.

As for `Nc1sc2cnccc2c1C(=O)c1ccccc1`, the inhibition in assay [1], in [3] and in [6] was 0% in each case. The Activity in assay [2] is 100%; in assay [4], 90%; in assay [5], 91%; in [7], 89%.

Turning to `COc1ccc(C(=O)c2c(N)sc3cnccc23)cc1`, the inhibition in assay [1], in assay [3] and in assay [6] was 0% throughout. In addition, the Activity in [2] came out at 94%; in [4], 90%; in assay [5], 95%; in [7] it was 97%.

Turning to `Nc1sc2cnccc2c1C(=O)c1ccccc1Cl`, the inhibition in assay [1], in [3] and in assay [6] was 0% in each case. The Activity in assay [2] came to 111%; in assay [4] it was 97%; in [5], 103%; in assay [7] it was 98%.

As to `Cc1sc(N)c(C(=O)c2cccc(C(F)(F)F)c2)c1C`, the Activity in assay [9] came to 48%; in [2], 52%; in assay [4], 81%; in [5] it was 97%; in assay [7], 93%. Also, the inhibition in assay [1] and in assay [6] was 0% each time.

With `Nc1sc2cnccc2c1C(=O)c1cccs1`, the inhibition in assay [1] was 35%; in assay [3] it was 0%; in [6] it was 0%. In addition, the Activity in [2] came out at 98%; in [4], 107%; in [5], 111%; in assay [7], 104%.

For the compound `Nc1sc2cnccc2c1C(=O)c1ccc(Br)cc1`, the inhibition in [1], in [3] and in assay [6] was 0% each time. Also, the Activity in assay [2] is 104%; in assay [4], 84%; in assay [5], 97%; in [7] it was 89%.

Take `Nc1sc2cnccc2c1C(=O)c1cccc2ccccc12`: the inhibition in assay [1], in [3] and in assay [6] was 0% in each case. In addition, the outcome in [8] was Active. Moreover, the Activity in assay [2] was 66%; in [4] it was 107%; in assay [5], 113%; in assay [7], 112%.

Source of the values: ChEMBL document CHEMBL1139691, “Microwave-assisted synthesis of thieno[2,3-c]pyridine derivatives as a new series of allosteric enhancers at the adenosine A(1) receptor” (Bioorg Med Chem Lett, 2006).
